Results published in ChEMBL document CHEMBL1125592, “Calcium channel blocking and positive inotropic activities of ethyl 5-cyano-1,4-dihydro-6-methyl-2-[(phenylsulfonyl)methyl]-4-aryl-3- pyridine-carboxylate and analogues. Synthesis and structure-activity relationships” (J Med Chem, 1991).

Key:
[1] = target: Voltage-gated L-type calcium channel (Rattus norvegicus, UniProt P22002+Q02485+P27732); assay: Affinity to bind dihydropyridine receptor (DHP receptor) by inhibiting the radioligand [3H]nitrendipine; type: protein assay
Method in brief: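 [3H]nitrendipine displacement, rat brain cortical membranes. Each compound first screened at 1000 nM; if inhibition exceeded 40%, a four- to seven-point curve with unlabeled compound was run. IC50 generally mean of two experiments, each in triplicate. ">1000 nM" means under 40% inhibition of control binding at 1000 nM.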

Oryctolagus cuniculus [2] = species: Oryctolagus cuniculus; assay: Vasoconstrictor effect at a concentration of 10e-7 M in presence of nondepolarized isolated rings from rabbits.; type: functional
Oryctolagus cuniculus [3] = species: Oryctolagus cuniculus; assay: Vasoconstrictor effect at a concentration of 10e-7 M in presence of partially depolarized isolated rings from rabbits.; type: functional
Oryctolagus cuniculus [4] = species: Oryctolagus cuniculus; assay: Vasoconstrictor effect at a concentration of 10e-8 M in presence of nondepolarized isolated rings from rabbits.; type: functional
Oryctolagus cuniculus [5] = species: Oryctolagus cuniculus; assay: Vasoconstrictor effect at a concentration of 10e-8 M in presence of partially depolarized isolated rings from rabbits.; type: functional
Oryctolagus cuniculus [6] = species: Oryctolagus cuniculus; assay: Vasoconstrictor effect at a concentration of 10e-9 M in presence of partially depolarized isolated rings from rabbits.; type: functional
Oryctolagus cuniculus [7] = species: Oryctolagus cuniculus; assay: Vasoconstrictor effect at a concentration of 10e-9 M in presence of nondepolarized isolated rings from rabbits.; type: functional
Oryctolagus cuniculus [8] = species: Oryctolagus cuniculus; assay: Vasorelaxant effect at a concentration of 10e-4 M on rabbit aortic rings previously contracted with 1.0 uM Norepinephrine.; type: functional, Aorta; parameters: unit not given here
Method in brief: (§1)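 Rabbit aortic rings precontracted with 50 mM KCl or 1.0 μM norepinephrine, then exposed to increasing concentrations of test agent. Relaxation recorded at each concentration.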

Oryctolagus cuniculus [9] = species: Oryctolagus cuniculus; assay: Vasorelaxant effect at a concentration of 10e-4 M on rabbit aortic rings previously contracted with 50 mM KCl.; type: functional, Aorta; parameters: unit not given here; method in brief: as §1
Oryctolagus cuniculus [10] = species: Oryctolagus cuniculus; assay: Vasorelaxant effect at a concentration of 10e-5 M on rabbit aortic rings previously contracted with 1.0 uM Norepinephrine.; type: functional, Aorta; parameters: unit not given here; method in brief: as §1
Oryctolagus cuniculus [11] = species: Oryctolagus cuniculus; assay: Vasorelaxant effect at a concentration of 10e-5 M on rabbit aortic rings previously contracted with 50 mM KCl.; type: functional, Aorta; parameters: unit not given here; method in brief: as §1
Oryctolagus cuniculus [12] = species: Oryctolagus cuniculus; assay: Vasorelaxant effect at a concentration of 10e-6 M on rabbit aortic rings previously contracted with 1.0 uM Norepinephrine.; type: functional, Aorta; parameters: unit not given here; method in brief: as §1
Oryctolagus cuniculus [13] = species: Oryctolagus cuniculus; assay: Vasorelaxant effect at a concentration of 10e-6 M on rabbit aortic rings previously contracted with 50 mM KCl.; type: functional, Aorta; parameters: unit not given here; method in brief: as §1
Oryctolagus cuniculus [14] = species: Oryctolagus cuniculus; assay: Vasorelaxant effect at a concentration of 10e-7 M on rabbit aortic rings previously contracted with 1.0 uM Norepinephrine.; type: functional, Aorta; parameters: unit not given here; method in brief: as §1
Oryctolagus cuniculus [15] = species: Oryctolagus cuniculus; assay: Vasorelaxant effect at a concentration of 10e-7 M on rabbit aortic rings previously contracted with 50 mM KCl.; type: functional, Aorta; parameters: unit not given here; method in brief: as §1
Oryctolagus cuniculus [16] = species: Oryctolagus cuniculus; assay: Vasorelaxant effect at a concentration of 10e-8 M on rabbit aortic rings previously contracted with 1.0 uM Norepinephrine.; type: functional, Aorta; method in brief: as §1
Oryctolagus cuniculus [17] = species: Oryctolagus cuniculus; assay: Vasorelaxant effect at a concentration of 10e-8 M on rabbit aortic rings previously contracted with 50 mM KCl.; type: functional, Aorta; method in brief: as §1
Oryctolagus cuniculus [18] = species: Oryctolagus cuniculus; assay: Vasorelaxant effect at a concentration of 10e-9 M on rabbit aortic rings previously contracted with 1.0 uM Norepinephrine.; type: functional, Aorta; method in brief: as §1
Oryctolagus cuniculus [19] = species: Oryctolagus cuniculus; assay: Vasorelaxant effect at a concentration of 10e-9 M on rabbit aortic rings previously contracted with 50 mM KCl.; type: functional, Aorta; method in brief: as §1
Oryctolagus cuniculus [20] = species: Oryctolagus cuniculus; assay: Vasoconstrictor effect at a concentration of 10e-4 M in presence of nondepolarized isolated rings from rabbits.; type: functional
Oryctolagus cuniculus [21] = species: Oryctolagus cuniculus; assay: Vasoconstrictor effect at a concentration of 10e-4 M in presence of partially depolarized isolated rings from rabbits.; type: functional
Oryctolagus cuniculus [22] = species: Oryctolagus cuniculus; assay: Vasoconstrictor effect at a concentration of 10e-5 M in presence of nondepolarized isolated rings from rabbits.; type: functional
Oryctolagus cuniculus [23] = species: Oryctolagus cuniculus; assay: Vasoconstrictor effect at a concentration of 10e-5 M in presence of partially depolarized isolated rings from rabbits.; type: functional
Oryctolagus cuniculus [24] = species: Oryctolagus cuniculus; assay: Vasoconstrictor effect at a concentration of 10e-6 M in presence of partially depolarized isolated rings from rabbits.; type: functional
Rattus norvegicus [25] = species: Rattus norvegicus; assay: Compound was tested for its effect on coronary vasodilator in isolated rat hearts.; type: functional
Method in brief: (§2)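 Coronary vasodilation and ventricular contractility measured in isolated Langendorff-perfused rat hearts. EC25 (concentration raising the parameter by 25%) given as mean ± SEM of four to six hearts.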

Rattus norvegicus [26] = species: Rattus norvegicus; assay: Compound was tested for its effect on ventricular contractility in isolated rat hearts.; type: functional, Cardiac ventricle; method in brief: as §2
Rattus norvegicus [27] = species: Rattus norvegicus; assay: Cardiovascular activity in isolated rat heart, concentration producing 25% increase in CF (cardiac flow).; type: functional
Method in brief: (§3)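 Isolated Langendorff-perfused rat heart. Coronary flow (CF), LV +dP/dtmax and heart rate recorded during exposure to test agent. Value is the concentration giving a 25% rise in CF or in LV +dP/dtmax, mean ± SE. At least two hearts per compound.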

Rattus norvegicus [28] = species: Rattus norvegicus; assay: Cardiovascular activity in isolated rat heart, concentration producing 25% increase in LV + dP/dtmax.; type: functional; method in brief: as §3
Rattus norvegicus [29] = species: Rattus norvegicus; assay: Compound was tested for its effect on ventricular cantractility in isolated rat hearts.; type: functional, Cardiac ventricle; method in brief: as §2
Oryctolagus cuniculus [30] = species: Oryctolagus cuniculus; assay: Vasoconstrictor effect at a concentration of 10e-5 M using nondepolarized isolated rings from rabbit.; type: functional
Oryctolagus cuniculus [31] = species: Oryctolagus cuniculus; assay: Vasoconstrictor effect at a concentration of 10e-7 M using partially depolarized isolated rings from rabbit.; type: functional
Oryctolagus cuniculus [32] = species: Oryctolagus cuniculus; assay: Vasoconstrictor effect at a concentration of 10e-8 M using nondepolarized isolated rings from rabbit.; type: functional
Oryctolagus cuniculus [33] = species: Oryctolagus cuniculus; assay: Vasoconstrictor effect at a concentration of 10e-8 M using partially depolarized isolated rings from rabbit.; type: functional
Oryctolagus cuniculus [34] = species: Oryctolagus cuniculus; assay: Vasoconstrictor effect at a concentration of 10e-5 M using partially depolarized isolated rings from rabbit.; type: functional
Oryctolagus cuniculus [35] = species: Oryctolagus cuniculus; assay: Vasoconstrictor effect at a concentration of 10e-6 M using nondepolarized isolated rings from rabbit.; type: functional
Oryctolagus cuniculus [36] = species: Oryctolagus cuniculus; assay: Vasoconstrictor effect at a concentration of 10e-6 M using partially depolarized isolated rings from rabbit.; type: functional
Oryctolagus cuniculus [37] = species: Oryctolagus cuniculus; assay: Vasoconstrictor effect at a concentration of 10e-7 M using nondepolarized isolated rings from rabbit.; type: functional
Oryctolagus cuniculus [38] = species: Oryctolagus cuniculus; assay: Vasoconstrictor effect at a concentration of 10e-9 M using nondepolarized isolated rings from rabbit.; type: functional
Oryctolagus cuniculus [39] = species: Oryctolagus cuniculus; assay: Vasoconstrictor effect at a concentration of 10e-9 M using partially depolarized isolated rings from rabbit.; type: functional
Oryctolagus cuniculus [40] = species: Oryctolagus cuniculus; assay: Vasoconstrictor effect at a concentration of 3 x 10e-8 M using nondepolarized isolated rings from rabbit.; type: functional
Oryctolagus cuniculus [41] = species: Oryctolagus cuniculus; assay: Vasoconstrictor effect at a concentration of 3 x 10e-8 M using partially depolarized isolated rings from rabbit.; type: functional
Oryctolagus cuniculus [42] = species: Oryctolagus cuniculus; assay: Vasoconstrictor effect at a concentration of 3 x 10e-9 M using nondepolarized isolated rings from rabbit.; type: functional
Oryctolagus cuniculus [43] = species: Oryctolagus cuniculus; assay: Vasoconstrictor effect at a concentration of 3 x 10e-9 M using partially depolarized isolated rings from rabbit.; type: functional
Oryctolagus cuniculus [44] = species: Oryctolagus cuniculus; assay: Vasorelaxant effect at a concentration of 10e-10 M on rabbit aortic rings previously contracted with 1.0 uM Norepinephrine.; type: functional, Aorta
Method in brief: (§4)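 They were then exposed to increasing concentrations of the test agent, and relaxation of the precontraction was recorded as calcium channel blocking activity.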

Oryctolagus cuniculus [45] = species: Oryctolagus cuniculus; assay: Vasorelaxant effect at a concentration of 10e-10 M on rabbit aortic rings previously contracted with 50 mM KCl.; type: functional, Aorta; method in brief: as §4

Compound: CCOC(=O)C1=C(CS(=O)(=O)c2ccncc2)NC(C)=C(C#N)C1c1ccccc1C(F)(F)F (stereo in doubt; 54)
- IC50 [1]: 271 nM
- Vasoconstriction effect (Oryctolagus cuniculus [2]): 0
- Vasoconstriction effect (Oryctolagus cuniculus [3]): 5
- Vasoconstriction effect (Oryctolagus cuniculus [4]): 0
- Vasoconstriction effect (Oryctolagus cuniculus [5]): 4.5
- Vasoconstriction effect (Oryctolagus cuniculus [6]): 3.3
- Vasoconstriction effect (Oryctolagus cuniculus [7]): 0
- Vasorelaxant effect (Oryctolagus cuniculus [8]): 4.2
- Vasorelaxant effect (Oryctolagus cuniculus [9]): 88.9
- Vasorelaxant effect (Oryctolagus cuniculus [10]): 0.7
- Vasorelaxant effect (Oryctolagus cuniculus [11]): 53.8
- Vasorelaxant effect (Oryctolagus cuniculus [12]): -2.3
- Vasorelaxant effect (Oryctolagus cuniculus [13]): 6.2
- Vasorelaxant effect (Oryctolagus cuniculus [14]): -1.8
- Vasorelaxant effect (Oryctolagus cuniculus [15]): -9.1
- Vasorelaxant effect (Oryctolagus cuniculus [16]): -1.4
- Vasorelaxant effect (Oryctolagus cuniculus [17]): -8.6
- Vasorelaxant effect (Oryctolagus cuniculus [18]): -0.9
- Vasorelaxant effect (Oryctolagus cuniculus [19]): -4.8
- Vasoconstriction effect (Oryctolagus cuniculus [20]): 0
- Vasoconstriction effect (Oryctolagus cuniculus [21]): 0
- Vasoconstriction effect (Oryctolagus cuniculus [22]): 0
- Vasoconstriction effect (Oryctolagus cuniculus [23]): 0
- Vasoconstriction effect (Oryctolagus cuniculus [24]): 2.4
- EC25 (Rattus norvegicus [25]): 284 nM
- EC25 (Rattus norvegicus [26]): 535 nM
- EC25 (Rattus norvegicus [27]): 290 nM
- EC25 (Rattus norvegicus [28]): 470 nM

Compound: CCOC(=O)C1=C(CS(=O)(=O)c2ccncc2)NC(C)=C(C#N)C1c1ccccc1C(F)(F)F (stereo in doubt; 54A)
- IC50 [1]: 152 nM
- EC25 (Rattus norvegicus [25]): 128 nM
- EC25 (Rattus norvegicus [29]): 701 nM

Compound: CCOC(=O)C1=C(CS(=O)(=O)c2ccncc2)NC(C)=C(C#N)C1c1ccccc1C(F)(F)F (stereo in doubt; 54B)
- EC25 (Rattus norvegicus [25]): 1622 nM
- EC25 (Rattus norvegicus [29]): 888 nM

Compound: NC[C@H](O)c1ccc(O)c(O)c1 [NOREPINEPHRINE]
- Vasoconstriction effect (Oryctolagus cuniculus [30]): 151.3
- Vasoconstriction effect (Oryctolagus cuniculus [31]): 84.4
- Vasoconstriction effect (Oryctolagus cuniculus [32]): 22.2
- Vasoconstriction effect (Oryctolagus cuniculus [33]): 46.2
- Vasoconstriction effect (Oryctolagus cuniculus [34]): 137.2
- Vasoconstriction effect (Oryctolagus cuniculus [35]): 112.6
- Vasoconstriction effect (Oryctolagus cuniculus [36]): 106.3
- Vasoconstriction effect (Oryctolagus cuniculus [37]): 80.2
- Vasoconstriction effect (Oryctolagus cuniculus [38]): 0
- Vasoconstriction effect (Oryctolagus cuniculus [39]): 7.8
- Vasoconstriction effect (Oryctolagus cuniculus [40]): 49.1
- Vasoconstriction effect (Oryctolagus cuniculus [41]): 63.4
- Vasoconstriction effect (Oryctolagus cuniculus [42]): 0
- Vasoconstriction effect (Oryctolagus cuniculus [43]): 18.2

Compound: COC(=O)C1=C(C)NC(C)=C(C(=O)OC)C1c1ccccc1[N+](=O)[O-] [NIFEDIPINE]
- Vasorelaxant effect (Oryctolagus cuniculus [44]): -1
- Vasorelaxant effect (Oryctolagus cuniculus [45]): -3.1
- Vasorelaxant effect (Oryctolagus cuniculus [10]): 6.1
- Vasorelaxant effect (Oryctolagus cuniculus [11]): 92.6
- Vasorelaxant effect (Oryctolagus cuniculus [12]): 3.5
- Vasorelaxant effect (Oryctolagus cuniculus [13]): 89.4
- Vasorelaxant effect (Oryctolagus cuniculus [14]): 1
- Vasorelaxant effect (Oryctolagus cuniculus [15]): 65.8
- Vasorelaxant effect (Oryctolagus cuniculus [16]): -1.1
- Vasorelaxant effect (Oryctolagus cuniculus [17]): 24.7
- Vasorelaxant effect (Oryctolagus cuniculus [18]): -1.2
- Vasorelaxant effect (Oryctolagus cuniculus [19]): -1.7

Compound: COC(=O)C1=C(C)NC(C)=C([N+](=O)[O-])C1c1ccccc1C(F)(F)F (stereo unspecified)
- Vasoconstriction effect (Oryctolagus cuniculus [31]): 82.1
- Vasoconstriction effect (Oryctolagus cuniculus [32]): 0
- Vasoconstriction effect (Oryctolagus cuniculus [33]): 32.4
- Vasoconstriction effect (Oryctolagus cuniculus [35]): 15.9
- Vasoconstriction effect (Oryctolagus cuniculus [36]): 93.2
- Vasoconstriction effect (Oryctolagus cuniculus [37]): 10
- Vasoconstriction effect (Oryctolagus cuniculus [38]): 0
- Vasoconstriction effect (Oryctolagus cuniculus [39]): 3.2
- Vasoconstriction effect (Oryctolagus cuniculus [40]): 1.5
- Vasoconstriction effect (Oryctolagus cuniculus [41]): 59.2
- Vasoconstriction effect (Oryctolagus cuniculus [42]): 0
- Vasoconstriction effect (Oryctolagus cuniculus [43]): 10.2
